This note sets out measurements from article PMC10582660 (Clinical and Translational Science, 2023).

The target of one series is T1, NTCP (Homo sapiens, UniProt Q14973).
T1 sequence (Q14973 1-349): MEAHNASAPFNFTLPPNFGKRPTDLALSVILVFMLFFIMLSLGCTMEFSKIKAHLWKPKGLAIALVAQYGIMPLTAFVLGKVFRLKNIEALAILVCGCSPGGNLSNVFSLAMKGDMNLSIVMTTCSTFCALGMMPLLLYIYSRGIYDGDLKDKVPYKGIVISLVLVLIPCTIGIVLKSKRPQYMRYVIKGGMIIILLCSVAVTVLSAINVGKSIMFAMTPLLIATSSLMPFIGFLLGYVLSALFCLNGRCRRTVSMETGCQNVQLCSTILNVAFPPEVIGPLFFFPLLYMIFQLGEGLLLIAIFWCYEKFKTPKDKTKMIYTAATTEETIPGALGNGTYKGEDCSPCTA
The series is described as follows: Raloxifene as a substrate for uptake transporters. It is filed as in vitro ADME. Particulars: raloxifene 1, 10 μM, 2, 20 min, two‐fold cutoff. The gist of the method:
(§1)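 Uptake of test compound (1 and 10 μM, 2 and 20 min) measured in transporter-expressing HEK293 or MDCKII cells or inside-out membrane vesicles. Run with positive-control probe substrates and inhibitors, plus empty-vector or untransfected control cells. Fold-accumulation relative to control cells judged against a two-fold cutoff for substrate status.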

The nature of series [1]: Follow-up exploratory clinical study: raloxifene stool recovery. In kind it is in vivo, human. As to conditions: for Raloxifene dose recovery0–48h in stool, geometric mean (CV%): stool 0 to 48 h relative to dose. An outline of the steps: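 Stool collected within 48 h pre-dose and all movements 0–24 and 24–48 h post-dose (water vs acute green tea arms), held at −20°C. Blended with water (1:2.5 by weight), stored at −80°C. Methanol/0.1% formic acid extraction with internal standards. 1×, 10× and 100× dilutions dried, reconstituted, quantified by UHPLC–MS/MS (calibration 0.06–400 nM). Recovery 0–48 h expressed as % of administered dose.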

The target in a further series is T2, OATP2B1 (Homo sapiens, UniProt O94956).
T2 sequence (O94956 1-709): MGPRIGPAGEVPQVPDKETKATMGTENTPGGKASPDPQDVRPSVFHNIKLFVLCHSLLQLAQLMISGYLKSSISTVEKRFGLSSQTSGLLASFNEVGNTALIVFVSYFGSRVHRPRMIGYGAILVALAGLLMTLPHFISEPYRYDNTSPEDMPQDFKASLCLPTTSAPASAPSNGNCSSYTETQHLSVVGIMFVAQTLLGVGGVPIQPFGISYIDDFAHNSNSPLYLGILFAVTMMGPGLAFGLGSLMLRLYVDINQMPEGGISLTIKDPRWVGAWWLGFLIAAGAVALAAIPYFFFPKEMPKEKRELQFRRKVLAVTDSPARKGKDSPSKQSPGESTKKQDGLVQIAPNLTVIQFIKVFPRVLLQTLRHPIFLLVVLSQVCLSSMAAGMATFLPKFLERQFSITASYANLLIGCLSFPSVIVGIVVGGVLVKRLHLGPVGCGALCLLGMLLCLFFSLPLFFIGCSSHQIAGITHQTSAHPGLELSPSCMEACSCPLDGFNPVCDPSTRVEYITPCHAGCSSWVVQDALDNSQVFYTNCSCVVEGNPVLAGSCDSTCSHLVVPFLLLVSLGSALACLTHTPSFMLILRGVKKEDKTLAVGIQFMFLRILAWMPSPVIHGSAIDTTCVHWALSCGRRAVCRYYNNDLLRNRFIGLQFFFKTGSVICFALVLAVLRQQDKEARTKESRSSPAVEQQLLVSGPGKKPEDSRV
The series is described as follows: Raloxifene as a substrate for uptake transporters. It is filed as in vitro ADME. Particulars: raloxifene 1, 10 μM, 2, 20 min, two‐fold cutoff. An outline of the steps: as §1

In another series the target is T3, OATP1B1 (Homo sapiens, UniProt Q9Y6L6).
T3 sequence (Q9Y6L6 1-691): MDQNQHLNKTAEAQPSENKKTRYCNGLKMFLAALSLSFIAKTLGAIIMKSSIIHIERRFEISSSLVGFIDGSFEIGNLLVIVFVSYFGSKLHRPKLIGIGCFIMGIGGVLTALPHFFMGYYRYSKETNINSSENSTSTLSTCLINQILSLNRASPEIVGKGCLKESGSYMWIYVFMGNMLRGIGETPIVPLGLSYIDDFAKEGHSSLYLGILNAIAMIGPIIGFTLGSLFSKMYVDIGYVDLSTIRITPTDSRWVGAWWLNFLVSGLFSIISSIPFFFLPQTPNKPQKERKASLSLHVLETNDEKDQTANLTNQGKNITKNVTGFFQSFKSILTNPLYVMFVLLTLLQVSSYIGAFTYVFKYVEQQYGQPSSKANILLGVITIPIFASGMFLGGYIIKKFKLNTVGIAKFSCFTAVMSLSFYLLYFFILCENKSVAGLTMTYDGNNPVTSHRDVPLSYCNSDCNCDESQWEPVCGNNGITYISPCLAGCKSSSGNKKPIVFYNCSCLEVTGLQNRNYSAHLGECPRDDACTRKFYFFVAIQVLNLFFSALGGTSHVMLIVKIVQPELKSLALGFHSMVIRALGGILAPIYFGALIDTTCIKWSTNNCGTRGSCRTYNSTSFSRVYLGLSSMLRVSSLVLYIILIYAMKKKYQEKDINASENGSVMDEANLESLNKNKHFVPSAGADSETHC
Briefly: Raloxifene as a substrate for uptake transporters. It is filed as in vitro ADME. Particulars: raloxifene 1, 10 μM, 2, 20 min, two‐fold cutoff. The gist of the method:
as §1

A further series addresses T4, OAT3 (Homo sapiens, UniProt Q8TCC7).
T4 sequence (Q8TCC7 1-542): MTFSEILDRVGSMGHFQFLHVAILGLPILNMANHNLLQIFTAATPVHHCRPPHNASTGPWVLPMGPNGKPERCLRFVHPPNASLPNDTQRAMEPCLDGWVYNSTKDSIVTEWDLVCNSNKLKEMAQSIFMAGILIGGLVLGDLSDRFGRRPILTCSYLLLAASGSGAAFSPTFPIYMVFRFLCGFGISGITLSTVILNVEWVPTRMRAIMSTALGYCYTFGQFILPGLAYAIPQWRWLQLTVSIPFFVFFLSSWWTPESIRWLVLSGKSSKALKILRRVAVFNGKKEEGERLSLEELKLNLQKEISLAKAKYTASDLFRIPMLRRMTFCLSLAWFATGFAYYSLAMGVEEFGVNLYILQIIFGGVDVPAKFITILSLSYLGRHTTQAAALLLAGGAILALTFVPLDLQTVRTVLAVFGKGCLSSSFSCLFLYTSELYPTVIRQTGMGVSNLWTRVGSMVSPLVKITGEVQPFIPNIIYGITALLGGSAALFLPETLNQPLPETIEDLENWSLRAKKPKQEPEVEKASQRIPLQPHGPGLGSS
The series is described as follows: Raloxifene as a substrate for uptake transporters. As to conditions: raloxifene 1, 10 μM, 2, 20 min, two‐fold cutoff. It is filed as in vitro ADME. An outline of the steps: as §1

Structures are written as SMILES. Several values for one entry are separate records, joined by “and”; a condition that tells them apart may be missing. Identical values can stand only once.

Turning to `O=C(c1ccc(OCCN2CCCCC2)cc1)c1c(-c2ccc(O)cc2)sc2cc(O)ccc12` [Raloxifene, raloxifene, reference compound], the “fold‐accumulation” value is listed as 1.14–1.33 on NTCP, 0.82–1.00 on OATP2B1, 1.04–1.19 on OATP1B1 and 0.75–1.03 on OAT3. For the same compound, the “Raloxifene dose recovery0–48h green tea/baseline ratio (90% CI)” value in series [1] (acute green tea vs baseline) is 1.05 (0.45–2.43). Besides, the “Percentage change in raloxifene stool recovery” value in series [1] (baseline to acute green tea, individual participants) is −70% and 440% and −80% and 300% and 10% and −14%. Also, in series [1] (baseline, individual participants no. 8, 11, 12, 16, 17, 18), the Raloxifene stool recovery is 1.7% and 0.27% and 93.8% and 18.0% and 17.4% and 69.8%. For the same compound, the results for the “Raloxifene dose recovery0–48h in stool, geometric mean (CV%)” value in series [1] (acute green tea) and in series [1] (baseline) were 10.6 (103) % and 10.1 (115) %, respectively.
